Results taken from ChEMBL document CHEMBL3763151, “Antinociceptive Grayanoids from the Roots of Rhododendron molle” (J Nat Prod, 2015).
Calls of active or inactive are those of the source.

Key:
Mus musculus [1] = assay: Antinociceptive activity in Kunming mouse model of acute pain assessed as inhibition of acetic acid-induced writhes at 5 mg/kg, ip administered 30 mins prior to acetic acid challenge measured for 30 mins; format: functional, organism-based
Method in brief: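 Acute-pain model in mice: compounds given ip, and writhing counted against vehicle-injected mice.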

Mus musculus [2] = assay: Antinociceptive activity in Kunming mouse model of acute pain assessed as inhibition of acetic acid-induced writhes at 0.08 mg/kg, ip administered 30 mins prior to acetic acid challenge measured for 30 mins relative to control; format: functional
Method in brief: (§1)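 Acetic acid-induced writhing in mice after ip dosing, with a vehicle-injected group for comparison. Reported as mean ± SEM of 12 mice per group. Significance vs vehicle by one-way ANOVA followed by Bonferroni test.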

Mus musculus [3] = assay: Toxicity in ip dosed Kunming mouse by Karber's method; format: organism-based; conditions: in vivo
Mus musculus [4] = assay: Antinociceptive activity in Kunming mouse assessed as increase in licking latency time at 0.08 mg/kg, ip by hot plate test; format: functional, organism-based
[5] = Selectivity index, ratio of LD50 for toxicity in Kunming mouse to ID50 for antinociceptive activity in Kunming mouse model of acute pain; format: organism-based; conditions: in vivo, read-out: Selectivity Index
Mus musculus [6] = assay: Antinociceptive activity in Kunming mouse model of acute pain assessed as inhibition of acetic acid-induced writhes at 0.08 mg/kg, ip administered 30 mins prior to acetic acid challenge measured for 30 mins in presence of nonselective opioid antagonist naloxone; format: functional, organism-based
Mus musculus [7] = assay: Antinociceptive activity in ip dosed Kunming mouse model of acute pain assessed as inhibition of acetic acid-induced writhes administered 30 mins prior to acetic acid challenge measured for 30 mins; format: functional; conditions: for ED50: read-out: ID50 (the source's name); method in brief: as §1
Mus musculus [8] = assay: Antinociceptive activity in po dosed Kunming mouse model of STZ-induced diabetic neuropathy pain assessed as complete reversal of mechanical hyperalgesia; format: functional, organism-based
Method in brief: (§2)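 Streptozotocin-diabetic mice with mechanical hyperalgesia were dosed orally (n = 8), with vehicle and gabapentin groups for comparison. Data are mean ± SEM. Significance vs vehicle by one-way ANOVA followed by Bonferroni test.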

Mus musculus [9] = assay: Antinociceptive activity in Kunming mouse model of STZ-induced diabetic neuropathy pain assessed as increase in paw withdrawal mechanical threshold at 0.2 to 0.4 mg/kg, po relative to gabapentin; format: functional; method in brief: as §2
Mus musculus [10] = assay: Antinociceptive activity in ip dosed Kunming mouse model of formalin-induced pain assessed as reduction of time spent in licking in phase 1 administered 30 mins before formalin injection measured for 5 mins; format: functional, organism-based
Method in brief: (§3)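 Formalin test scored in phase I and phase II after ip dosing, against a vehicle group (n = 10). Control drugs used: morphine and ibuprofen. Data are mean ± SEM. Significance vs vehicle by one-way ANOVA followed by Bonferroni test.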

Mus musculus [11] = assay: Antinociceptive activity in ip dosed Kunming mouse model of formalin-induced pain assessed as reduction of time spent in licking in phase 2 administered 30 mins before formalin injection measured for 15 to 30 mins; format: functional, organism-based; method in brief: as §3
Mus musculus [12] = assay: Antinociceptive activity in Kunming mouse model of formalin-induced pain assessed as reduction of time spent in licking in phase 1 at 60 mg/kg, ip administered 30 mins before formalin injection measured for 5 mins; format: functional, organism-based
Method in brief: (§4)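 Formalin test in mice with phases I and II scored separately. Compounds given ip, n = 10 per group. Data are mean ± SEM, compared with the vehicle group by one-way ANOVA followed by the Bonferroni test.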

Mus musculus [13] = assay: Antinociceptive activity in Kunming mouse model of formalin-induced pain assessed as reduction of time spent in licking in phase 2 at 60 mg/kg, ip administered 30 mins before formalin injection measured after 15 mins up to 30 mins; format: functional, organism-based; method in brief: as §4
Mus musculus [14] = assay: Antinociceptive activity in Kunming mouse model of STZ-induced diabetic neuropathy pain assessed as increase in paw withdrawal mechanical threshold at 50 mg/kg, po; format: functional, organism-based; method in brief: as §2
Mus musculus [15] = assay: Antinociceptive activity in Kunming mouse assessed as increase in licking latency time at 0.02 to 0.08 mg/kg, ip by hot plate test; format: functional, organism-based
Mus musculus [16] = assay: Antinociceptive activity in Kunming mouse model of formalin-induced pain assessed as reduction of time spent in licking in phase 2 at 2 mg/kg, ip administered 30 mins before formalin injection measured after 15 mins up to 30 mins; format: functional, organism-based; method in brief: as §3
Mus musculus [17] = assay: Antinociceptive activity in Kunming mouse model of acute pain assessed as inhibition of acetic acid-induced writhes at 0.8 mg/kg, ip administered 30 mins prior to acetic acid challenge measured for 30 mins in presence of nonselective opioid antagonist naloxone; format: functional, organism-based
Mus musculus [18] = assay: Antinociceptive activity in Kunming mouse model of formalin-induced pain assessed as reduction of time spent in licking in phase 1 at 2 mg/kg, ip administered 30 mins before formalin injection measured for 5 mins; format: functional, organism-based; method in brief: as §3

C=C1[C@@H]2[C@@H](O)[C@H](O[C@@H]3O[C@H](CO)[C@@H](O)[C@H](O)[C@H]3O)C(C)(C)[C@@]2(O)[C@H](O)C[C@]23C[C@@](C)(O)[C@H](CC[C@@H]12)[C@H]3O
inhibition (Mus musculus [1]): inactive

C=C1[C@@H]2[C@H](O)[C@H](O[C@@H]3O[C@H](CO)[C@@H](O)[C@H](O)[C@H]3O)C(C)(C)[C@@]2(O)[C@H](O)C[C@]23C[C@@](C)(O)[C@H](CC[C@@H]12)[C@H]3O
inhibition (Mus musculus [1]): inactive

CC1(C)[C@@H](O[C@@H]2O[C@H](CO)[C@@H](O)[C@H](O)[C@H]2O)[C@@H](O)[C@H]2[C@](C)(O)[C@@H]3CC[C@@H]4[C@@H](O)[C@@]3(C[C@@H](O)[C@@]21O)C[C@@]4(C)O
inhibition (Mus musculus [1]): inactive

CC1(C)[C@@H](O)[C@@H](O)[C@@H]2[C@@](C)(O)[C@@H]3CC[C@@H]4[C@@H](O)[C@@]3(C[C@@H](O)[C@@]21O)C[C@@]4(C)O
inhibition (Mus musculus [1]): Active

C=C1C[C@@]23C[C@@H](O)[C@@]4(O)[C@H](C(=C)[C@@H]2CC[C@@H]1[C@H]3O)[C@@H](O)[C@H](O)C4(C)C
inhibition (Mus musculus [1]): inactive

C=C1[C@@H]2[C@@H](O)[C@H](O)C(C)(C)[C@@]2(O)[C@H](O)C[C@]23C[C@@](C)(O)[C@H](CC[C@@H]12)[C@H]3O
inhibition (Mus musculus [1]): inactive

CC1(C)[C@@H](O)C[C@H]2[C@](C)(O)[C@@H]3CC[C@@H]4[C@@H](O)[C@@]3(C[C@@H](O)[C@@]21O)C[C@@]4(C)O [GRAYANOTOXIN III]
inhibition in vivo at 0.08 mg/kg (Mus musculus [2]): 55.6%

CC1(C)[C@H]2O[C@H]2[C@H]2[C@](C)(O)[C@@H]3CC[C@@H]4[C@@H](O)[C@@]3(C[C@@H](O)[C@@]21O)C[C@@]4(C)O
LD50 (Mus musculus [3]): 0.271 mg/kg | Activity (Mus musculus [4]): Active | selectivity ratio [5]: 5.8 | inhibition (Mus musculus [6]): Active | inhibition in vivo at 0.08 mg/kg (Mus musculus [2]): 73.7% | inhibition (Mus musculus [7]): Dose-dependent effect | ED50 (Mus musculus [7]): 0.0469 mg/kg | Activity (Mus musculus [8]): Dose-dependent effect | fold change (FC) (Mus musculus [9]): 100 | Activity (Mus musculus [10]): Dose-dependent effect | Activity (Mus musculus [11]): Dose-dependent effect

CC1(C)[C@@H](O[C@@H]2O[C@H](CO)[C@@H](O)[C@H](O)[C@H]2O)[C@@H](O)[C@@H]2[C@@](C)(O)[C@@H]3CC[C@@H]4C[C@@]3(C[C@@H](O)[C@@]21O)C[C@@]4(C)O
inhibition (Mus musculus [1]): Active

CC(C)Cc1ccc(C(C)C(=O)O)cc1 (stereo not drawn)
Activity (Mus musculus [12]): inactive | Activity (Mus musculus [13]): Active

C=C1[C@@H]2CC[C@@H]3C[C@@]2(C[C@@H](O)[C@@]2(O)[C@@H]1[C@H](O)[C@H](O)C2(C)C)C[C@@]3(C)O
inhibition (Mus musculus [1]): Active

C=C1[C@@H]2CC[C@@H]3[C@@H](O)[C@@]2(C[C@@H](O)[C@@]2(O)[C@H]1C[C@H](O)C2(C)C)C[C@@]3(C)O
inhibition (Mus musculus [1]): Active

NCC1(CC(=O)O)CCCCC1
Activity (Mus musculus [14]): Active

CC1(C)[C@H]2O[C@H]2[C@H]2[C@](C)(O)[C@@H]3C[C@@H](O)[C@@H]4[C@@H](O)[C@@]3(C[C@@H](O)[C@@]21O)C[C@@]4(C)O
inhibition (Mus musculus [1]): Active

C=C1[C@@H]2[C@H](O)[C@H](O)C(C)(C)[C@@]2(O)[C@H](O)C[C@]23C=C(C)[C@H](CC[C@@H]12)[C@H]3O
inhibition (Mus musculus [1]): inactive

CC1(C)[C@@H](O)[C@H](O)[C@H]2[C@](C)(O)[C@@H]3CC[C@@H]4[C@@H](O)[C@@]3(C[C@@H](O)[C@@]21O)C[C@@]4(C)O
LD50 (Mus musculus [3]): 1.791 mg/kg | selectivity ratio [5]: 24.6 | Activity (Mus musculus [15]): inactive | inhibition (Mus musculus [6]): Active | inhibition in vivo at 0.08 mg/kg (Mus musculus [2]): 64.2% | inhibition (Mus musculus [7]): Dose-dependent effect | ED50 (Mus musculus [7]): 0.0727 mg/kg | Activity (Mus musculus [8]): Dose-dependent effect | fold change (FC) (Mus musculus [9]): 100 | Activity (Mus musculus [10]): Dose-dependent effect | Activity (Mus musculus [11]): Dose-dependent effect

CN1CC[C@]23c4c5ccc(O)c4O[C@H]2[C@@H](O)C=C[C@H]3[C@H]1C5 [MORPHINE]
Activity (Mus musculus [16]): Active | inhibition (Mus musculus [17]): inactive | Activity (Mus musculus [18]): Active | ED50 (Mus musculus [7]): 0.343 mg/kg

CC1=C2CC[C@@H]3[C@@H](O)[C@@]2(C[C@@H](O)[C@@]2(O)[C@H]1[C@@H](O)[C@H](O)C2(C)C)C[C@@]3(C)O
inhibition (Mus musculus [1]): inactive

CC1(C)[C@@H](O[C@@H]2O[C@H](CO)[C@@H](O)[C@H](O)[C@H]2O)[C@H](O)[C@H]2[C@](C)(O)[C@@H]3CC[C@@H]4[C@@H](O)[C@@]3(C[C@@H](O)[C@@]21O)C[C@@]4(C)O
inhibition (Mus musculus [1]): Active
